ChEMBL document CHEMBL1649411, “Potent antitumor mimetics of annonaceous acetogenins embedded with an aromatic moiety in the left hydrocarbon chain part” (J Med Chem, 2011)

Assays:
[1] = test system: SGC-7901; experiment: Cytotoxicity against human SGC7901 cells after 72 hrs by MTT assay; assay type: functional; conditions: SGC-7901, 72 h
Outline: (§1)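 Cells were grown in DMEM with penicillin-streptomycin, L-glutamine and 10% FBS, then seeded at 5 × 10³ cells/well. MTT (5 mg mL^-1 stock) was added for 4 h, then dissolved in DMSO. A570 was read against a 690 nm reference, with at least four replicates. Inhibition was calculated versus blank-corrected vehicle control, giving GI50.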

[2] = test system: A549; experiment: Cytotoxicity against human A549 cells after 72 hrs by MTT assay; assay type: functional; conditions: A549, 72 h; outline: as §1
[3] = test system: MCF7; experiment: Cytotoxicity against human MCF7 cells after 72 hrs by MTT assay; assay type: functional; conditions: MCF7, 72 h; outline: as §1
[4] = test system: HCT-116; experiment: Cytotoxicity against human HCT116 cells after 72 hrs by MTT assay; assay type: functional; conditions: HCT-116, 72 h
Outline: (§2)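 Cells were maintained in F12/DMEM with penicillin-streptomycin, L-glutamine and 10% FBS, and plated at 5 × 10³ cells/well. Sixteen hours later, medium containing compound ([…]) or DMSO vehicle was added for 72 h. MTT (5 mg mL^-1 stock) was applied for 4 h and formazan dissolved in DMSO. Absorbance was read at 570/690 nm in at least quadruplicate. Growth inhibition versus blank-corrected controls gave GI50.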

[5] = test system: HT-29; experiment: Cytotoxicity against human HT-29 cells after 72 hrs by MTT assay; assay type: functional; conditions: HT-29, 72 h; outline: as §2
[6] = Cytotoxicity against HLF after 72 hrs by MTT assay; assay type: cell-based; conditions: human, HLF cells; outline: as §1
[7] = Cytotoxicity against human BEAS2B cells after 72 hrs by MTT assay; assay type: cell-based, BEAS-2B; outline: as §1

SMILES: C[C@H]1C=C(CCCCCCCC(O)CCCC[C@H](O)COCCOC[C@@H](O)CCCc2cccc(O)c2)C(=O)O1 (stereo partly specified)
- GI50 [1]: 1 µM
- GI50 [2]: 6 µM
- GI50 [3]: 24.5 µM
- GI50 [4]: 2.8 µM
- GI50 [5]: 69 µM
- GI50 at 72 h [6]: > 100 µM
- GI50 at 72 h [7]: > 100 µM

SMILES: CCCCCC[C@H](O)COCCOC[C@@H](O)CCCCC(O)CCCCCCCC1=C[C@H](C)OC1=O (stereo partly specified)
- GI50 [1]: 2 µM
- GI50 [2]: 10.8 µM
- GI50 [3]: 5.8 µM
- GI50 [4]: 4.2 µM
- GI50 [5]: 19.4 µM
- GI50 at 72 h [6]: 11.1 µM
- GI50 at 72 h [7]: > 100 µM

SMILES: C[C@H]1C=C(CCCCCCCC(O)CCCC[C@H](O)COCCOC[C@@H](O)CCCc2ccc(-c3ccccc3)cc2)C(=O)O1 (stereo partly specified)
- GI50 [1]: 0.02 µM
- GI50 [2]: 0.177 µM
- GI50 [3]: 0.154 µM
- GI50 [4]: 0.134 µM
- GI50 [5]: 0.355 µM
- GI50 at 72 h [6]: > 100 µM
- GI50 at 72 h [7]: > 100 µM

SMILES: COc1ccc2cc(CCC[C@H](O)COCCOC[C@@H](O)CCCCC(O)CCCCCCCC3=C[C@H](C)OC3=O)ccc2c1 (stereo partly specified)
- GI50 [1]: 0.082 µM
- GI50 [2]: 3.7 µM
- GI50 [3]: 12.6 µM
- GI50 [4]: 1.1 µM
- GI50 [5]: 1.1 µM
- GI50 at 72 h [6]: 10 µM
- GI50 at 72 h [7]: > 100 µM

SMILES: C[C@H]1C=C(CCCCCCCC(O)CCCC[C@H](O)COCCOC[C@@H](O)CCCc2ccccc2)C(=O)O1 (stereo partly specified)
- GI50 [1]: 0.275 µM
- GI50 [2]: 0.773 µM
- GI50 [3]: 0.84 µM
- GI50 [4]: 0.394 µM
- GI50 [5]: 1.1 µM
- GI50 at 72 h [6]: 7.4 µM
- GI50 at 72 h [7]: > 100 µM

SMILES: CCCCCCCCCC[C@H](O)COCCOC[C@@H](O)CCCCCCCCCCCCC1=C[C@H](C)OC1=O
- GI50 [1]: 0.065 µM
- GI50 [2]: 0.305 µM
- GI50 [3]: 0.276 µM
- GI50 [4]: 0.113 µM
- GI50 [5]: 0.291 µM
- GI50 at 72 h [6]: 20.9 µM
- GI50 at 72 h [7]: 120 µM

SMILES: C[C@H]1C=C(CCCCCCCC(O)CCCC[C@H](O)COCCOC[C@@H](O)CCCCC2CCCCC2)C(=O)O1 (stereo partly specified)
- GI50 [1]: 0.75 µM
- GI50 [2]: 4.5 µM
- GI50 [3]: 1.8 µM
- GI50 [4]: 1.6 µM
- GI50 [5]: 5.4 µM
- GI50 at 72 h [6]: 5.5 µM
- GI50 at 72 h [7]: 61 µM

SMILES: COc1ccc(CCC[C@H](O)COCCOC[C@@H](O)CCCCC(O)CCCCCCCC2=C[C@H](C)OC2=O)cc1 (stereo partly specified)
- GI50 [1]: 0.198 µM
- GI50 [2]: 4.5 µM
- GI50 [3]: 23.3 µM
- GI50 [4]: 2.3 µM
- GI50 [5]: 4.3 µM
- GI50 at 72 h [6]: 11.3 µM
- GI50 at 72 h [7]: > 100 µM
